{
  "source": "paper PMC4435052",
  "about": "(Combinatorial Chemistry & High Throughput Screening, 2015)",
  "key": {"MDA-MB-231 cells [1]": {"test_system": "MDA-MB-231 cells", "assay": "Cell proliferation by live cell imaging", "assay_type": "cell-based, human", "how_it_was_run": "(§1)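 Cells cultured in EMEM, DMEM or RPMI 1640 with 10% FBS, seeded at 1,600 cells/well 6-12 h before treatment. Exposed up to 72 h to test compound (5-80 µM), DMSO as negative control, or 20 µM benzethonium chloride as kill control. CellTox Green in medium; live imaging gave toxicity (green fluorescence) and proliferation (phase-contrast confluency). Replicate sets.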"}, "HeLa cells [2]": {"test_system": "HeLa cells", "assay_type": "cell-based, human", "how_it_was_run": "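HeLa cells synchronized by double thymidine block: 2 mM thymidine at plating for 19 h, three PBS washes, release into fresh medium, second 2 mM block 9 h later, washed after 16 h. Released with or without test compound (10-80 µM) or nocodazole (165 nM). Tracked by live-cell phase imaging for cell rounding and death.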"}, "RWPE-1 cells": {"test_system": "RWPE-1 cells", "assay": "Cell viability dose response in slow growing cells", "assay_type": "cell-based, human", "conditions": "72 h dose response 5-80 µM", "how_it_was_run": "as §1"}, "HeLa cells [3]": {"test_system": "HeLa cells", "assay": "Immunofluorescence analysis of cell division morphology", "assay_type": "cell-based, human", "conditions": "25 µM, 48 h", "how_it_was_run": "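HeLa cells on fibronectin-coated coverslips, treated 3-48 h with DMSO or 25 µM test compound. Fixed in ice-cold methanol and stained with mouse anti-α-tubulin and goat anti-MgcRacGAP. Detected with Alexa Fluor 488 and 647 secondaries; DAPI-containing mountant. Imaged by widefield fluorescence microscopy.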"}, "[4]": {"target": "MgcRacGAP GAP activity on wild type Rac1 (Homo sapiens, UniProt Q9H0H5)", "sequence (Q9H0H5 345-618)": "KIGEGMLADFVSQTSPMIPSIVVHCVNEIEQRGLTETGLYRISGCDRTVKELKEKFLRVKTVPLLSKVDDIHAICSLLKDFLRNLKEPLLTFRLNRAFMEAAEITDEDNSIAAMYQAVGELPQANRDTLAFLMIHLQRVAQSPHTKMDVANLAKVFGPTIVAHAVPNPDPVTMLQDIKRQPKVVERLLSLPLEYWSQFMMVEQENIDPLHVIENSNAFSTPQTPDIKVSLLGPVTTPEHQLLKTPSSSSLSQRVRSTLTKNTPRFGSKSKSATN", "assay": "Single turnover GAP assay with GTP-loaded wild type Rac1", "assay_type": "biochemical", "conditions": "GTP-loaded wild type Rac1, 50 µM"}, "A549 cells [5]": {"test_system": "A549 cells", "assay": "FUCCI cell cycle reporter assay", "assay_type": "cell-based, human", "conditions": "80 µM, from 6 h after exposure", "how_it_was_run": "(§2)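 A549 cells at 50,000/well received Premo gemini-GFP (G2/M) and Cdt-RFP (G1/S) 1:1 24 h after plating. After overnight incubation, replated at 1,600 cells/well. Imaged hourly by phase contrast, green and red fluorescence. 14 h later given 80 µM test compound, DMSO, or 20 µM benzethonium chloride, then followed hourly.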"}, "A549 cells [6]": {"test_system": "A549 cells", "assay": "Cytotoxicity by live cell imaging", "assay_type": "cell-based, human", "conditions": "80 µM", "how_it_was_run": "as §2"}, "[7]": {"target": "T1, BCR(1010-1271) GAP domain (Homo sapiens, UniProt P11274)", "T1 sequence (P11274 1010-1271)": "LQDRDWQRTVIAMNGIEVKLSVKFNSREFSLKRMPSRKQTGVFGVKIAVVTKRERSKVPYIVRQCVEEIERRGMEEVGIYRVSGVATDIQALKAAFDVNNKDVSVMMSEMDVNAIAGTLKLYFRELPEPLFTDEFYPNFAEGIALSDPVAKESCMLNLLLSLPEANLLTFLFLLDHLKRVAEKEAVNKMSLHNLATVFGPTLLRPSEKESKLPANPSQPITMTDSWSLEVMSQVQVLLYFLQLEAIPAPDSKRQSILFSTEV", "assay": "Counter/selectivity GAP activity assay with BCR GAP domain in place of MgcRacGAP", "assay_type": "biochemical", "how_it_was_run": "(§3)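 Same buffer as the primary assay: Rac1(F28L) 600 nM, 150 µM GTP, 2% DMSO, 2 h at room temperature. GAP domain is BCR(1010-1271) at 200 nM or p50RhoGAP(205-439) at 50 nM, doses set for similar signal window. Test compound at 0.1-100 µM, with or without pre-incubation before GTP start. Read-out is ADP Hunter Plus fluorescence (ex 530/em 590 nm), normalized to plate controls.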"}, "Rac1-MgcRacGAP complex": {"target": "Rac1-MgcRacGAP complex (Homo sapiens, UniProt P63000+Q9H0H5, Q61L)", "sequence (Q9H0H5 345-618, stated change not applied, one chain of several)": "as the sequence (Q9H0H5 345-618) above", "assay": "MgcRacGAP - Rac1 Q61L binding assay, bio-layer interferometry", "conditions": "12.5-50 µM, dose dependent"}, "[8]": {"target": "MgcRacGAP(345-618) GAP domain (Homo sapiens, UniProt Q9H0H5)", "sequence (Q9H0H5 345-618)": "as the sequence (Q9H0H5 345-618) above", "assay": "Primary biochemical GAP activity assay, Rac1", "how_it_was_run": "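Rac1(F28L) 600 nM with MgcRacGAP(345-618) at 2 nM in 15 mM Hepes pH 7.5, 20 mM NaCl, 1 mM EGTA, 0.02% Tween 20, 0.1 mg/mL BSA, 2% DMSO, 150 µM GTP; 2 h at room temperature. GDP detected by ADP Hunter Plus at half volumes (resorufin ex 530/em 590 nm). Test compound at 0.1-100 µM, with or without protein pre-incubation before GTP; n=8; control-normalized, fits constrained 0-100%.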"}, "MDA-MB-231 cells [9]": {"test_system": "MDA-MB-231 cells", "assay": "Scratch-wound Matrigel invasion", "assay_type": "cell-based, human", "conditions": "10-40 µM, increasing concentrations", "how_it_was_run": "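MDA-MB-231 cells at 40,000/well on Matrigel-precoated plates. After 16 h, near-confluent monolayers scratched, washed and overlaid with Matrigel (8 mg/mL). After 30 min at 37°C, medium with DMSO or test compound (10-40 µM final) added. Scratch-wound imaging followed; relative wound density computed per image; n=4.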"}, "MDA-MB-231 cells [10]": {"test_system": "MDA-MB-231 cells", "assay": "Cytotoxicity, CellTox Green live cell imaging", "assay_type": "cell-based, human", "how_it_was_run": "as §1"}, "[11]": {"test_system": "essential replicative helicase of Staphylococcus aureus", "conditions": "80 µM, ref PubChem AID 485395; cited from earlier work"}, "[12]": {"target": "MgcRacGAP-stimulated activity of wild type Rac1 (Homo sapiens, UniProt Q9H0H5)", "sequence (Q9H0H5 345-618)": "as the sequence (Q9H0H5 345-618) above", "assay": "Multiple-turnover GTPase assay with wild type Rac1", "assay_type": "biochemical", "conditions": "wild type Rac1, data not shown", "how_it_was_run": "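Wild-type Rac1 […] in the 2x mix, combined with test compound in GTPase/GAP buffer. MgcRacGAP serially diluted in (0.1-100 nM) and held 2 h at room temperature. Started with 2x GTP (10 µM) and run 2 h more. Remaining GTP read by GTPase-Glo reagent (30 min), then detection solution; luminescence read after 10 min.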"}, "A549 cells [13]": {"test_system": "A549 cells", "assay_type": "cell-based, human", "conditions": "25 µM", "how_it_was_run": "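A549 cells in chamber slides, treated 3-48 h with DMSO or 25 µM test compound. Stained with phalloidin, Hoechst 33342, anti-α-tubulin and anti-MgcRacGAP. Cells scored as normal (mononuclear), mitotic (rounded), multinuclear or dead in at least eight random fields per condition. Reported as average percentage per time point.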"}, "A549 cells [14]": {"test_system": "A549 cells", "assay": "Cellular movement, tracking of individual cells in 2D culture", "assay_type": "cell-based, human", "conditions": "25 µM, 24 h", "how_it_was_run": "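A549 cells seeded at 10,000/well and given DMSO or 25 µM test compound 6 h later. Imaged every 5 min with a 20x objective for 24 h. Randomly chosen cells tracked individually to trace movement in 2D.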"}, "[15]": {"target": "T2, p50RhoGAP(205-439) GAP domain (Mus musculus, UniProt Q5FWK3)", "T2 sequence (Q5FWK3 205-439)": "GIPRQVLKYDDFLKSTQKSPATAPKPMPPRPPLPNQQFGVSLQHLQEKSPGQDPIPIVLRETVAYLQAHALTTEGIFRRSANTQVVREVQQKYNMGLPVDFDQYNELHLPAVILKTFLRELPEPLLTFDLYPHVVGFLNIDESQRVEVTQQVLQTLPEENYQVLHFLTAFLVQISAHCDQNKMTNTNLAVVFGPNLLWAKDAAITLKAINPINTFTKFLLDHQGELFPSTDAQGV", "assay": "Selectivity GAP activity assay with p50RhoGAP GAP domain", "assay_type": "biochemical", "how_it_was_run": "as §3"}, "[16]": {"conditions": "prolonged periods of time, data not shown"}, "[17]": {"conditions": "dose response 0.1-100 µM, no pre-incubation"}, "[18]": {"conditions": "proteins pre-incubated with compound before GTP addition"}},
  "note": "“Also recorded” adds a separate entry of the source.",
  "data": [
    {"compound": "Cl.Cl.c1cc2cc(C3=NCCN3)ccc2cc1C1=NCCN1", "note": "[MINC1, 2,6-bis(4,5-dihydro-1H-imidazol-2-yl)naphthalene dihydrochloride]", "values": [
      {"measurement": "IC50", "setting": "MDA-MB-231 cells [1]; Homo sapiens, MDA-MB-231, 48 h, read-out: IC50 cell proliferation", "result": 17, "unit": "µM"},
      {"measurement": "concentration that caused cell proliferation to cease", "setting": "MDA-MB-231 cells [1]; highly proliferative cells", "result": "≥ 20", "unit": "µM"},
      {"measurement": "time to cell rounding, non-synchronized cells", "setting": "HeLa cells [2]; after compound addition", "result": "approximately 3 h"},
      {"measurement": "time to cell rounding, synchronized cells", "setting": "HeLa cells [2]; after release from double thymidine block", "result": "8 to 10", "unit": "h"},
      {"measurement": "concentration at which cell death was observed", "setting": "HeLa cells [2]; [16]", "result": 80, "unit": "µM"},
      {"measurement": "effect on cell viability in slow growing cells", "setting": "RWPE-1 cells", "result": "negligible effects on cell viability"},
      {"measurement": "multinucleated cells versus control", "setting": "HeLa cells [3]", "result": "showed more multinucleated cells"},
      {"measurement": "effect on MgcRacGAP GAP activity, single turnover assay", "setting": "[4]", "result": "no effect"},
      {"measurement": "cell cycle state", "setting": "A549 cells [5]", "result": "arrested in G2/M-phase"},
      {"measurement": "tolerance of high concentration", "setting": "A549 cells [6]", "result": "could tolerate such high concentrations"},
      {"measurement": "activity towards BCR", "setting": "[7]; [17]", "result": "no detectable activity"},
      {"measurement": "activity towards BCR, pre-incubation", "setting": "[7]; [18]", "result": "no detectable activity"},
      {"measurement": "dissociation of Rac1-MgcRacGAP complex", "setting": "Rac1-MgcRacGAP complex", "result": "slowed down the dissociation process; also recorded: decreased dissociation rate"},
      {"measurement": "maximum inhibition reached by dose response curves", "setting": "[8]", "result": "80-90%"},
      {"measurement": "IC50", "setting": "[8]; IC50 MgcRacGAP, dose response 0.1-100 µM, no pre-incubation", "result": "15 ± 5", "unit": "µM"},
      {"measurement": "Hill slope", "setting": "[8]; dose response, no pre-incubation", "result": 0.9},
      {"measurement": "Hill slope, pre-incubation", "setting": "[8]; [18]", "result": 0.7},
      {"measurement": "wound-healing rate", "setting": "MDA-MB-231 cells [9]", "result": "decreased wound-healing rates; also recorded: decreasing ability to migrate"},
      {"measurement": "concentration at which cell death was observed", "setting": "MDA-MB-231 cells [10]; [16]", "result": 80, "unit": "µM"},
      {"measurement": "cell toxicity at concentrations that stop proliferation", "setting": "MDA-MB-231 cells [10]; ≥20 µM, highly proliferative cells", "result": "without detectable cell toxicity"},
      {"measurement": "reported bioactivity", "setting": "[11]", "result": "marginal activity"},
      {"measurement": "inhibition of MgcRacGAP-stimulated activity, multiple-turnover assay", "setting": "[12]", "result": "did not detect any notable inhibition"},
      {"measurement": "time of peak of cells with mitotic phenotype", "setting": "A549 cells [13]", "result": "≤ 9", "unit": "h"},
      {"measurement": "percentage of multinucleated cells", "setting": "A549 cells [13]; during 24h treatment", "result": "increased over time"},
      {"measurement": "cell motility", "setting": "A549 cells [14]", "result": "lost almost all motility"},
      {"measurement": "activity towards p50RhoGAP", "setting": "[15]; [17]", "result": "no detectable activity"},
      {"measurement": "activity towards p50RhoGAP, pre-incubation", "setting": "[15]; [18]", "result": "no detectable activity"}
    ]}
  ]
}
